# Measured values taken from ChEMBL document CHEMBL1138529, “Efficacy, pharmacokinetics, and metabolism of tetrahydroquinoline inhibitors of Plasmodium falciparum protein farnesyltransferase” (Antimicrob Agents Chemother, 2007).
# Legend:
# [1] = Permeability from apical to basolateral side in human Caco-2 cells; assay type: ADME, cell-based; conditions: read-out: permeability
# [2] = Inhibition of Plasmodium falciparum protein farnesyltransferase by SPA method
# Mus musculus [3] = experiment: Toxicity in BALB/c mouse at 50 mg/kg, po; assay type: organism-based; design: dose 50 mg/kg, route oral; conditions: in vivo
# Rattus norvegicus = experiment: Toxicity in Sprague-Dawley rat at 50 mg/kg, po; assay type: organism-based; design: dose 50 mg/kg, route oral; conditions: in vivo
# Procedure, shortened: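 Female Sprague-Dawley rats, 10-12 weeks, three per group. 50 mg/kg oral gavage in 3% EtOH-7% Tween 80-90% normal saline. Saphenous vein plasma sampled over time, and animals observed for adverse reactions.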
# Plasmodium falciparum [4] = experiment: Antiplasmodial activity against Plasmodium falciparum by [3H]hypoxanthine uptake; assay type: functional; conditions: read-out: ED50 (the source's name)
# Procedure, shortened: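 Asynchronous P. falciparum (3D7 or K1) in RPMI 1640 with 20% heat-inactivated human A+ plasma, 0.5% parasitemia and 0.5% hematocrit; compound serially diluted, top final 5 μM, 48 h at 37°C under 5% CO2/5% O2/90% N2, then [8-3H]hypoxanthine 0.3 μCi added for 24 h.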
# [5] = AUC in Sprague-Dawley rat at 50 mg/kg, po; assay type: ADME, organism-based; design: dose 50 mg/kg, route oral; conditions: plasma
# Procedure, shortened: (§1)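 Three female BALB/c mice (lines for mice, 8–10 weeks) or three female Sprague-Dawley rats (10–12 weeks) per group; 50 mg/kg oral gavage in 3% EtOH-7% Tween 80-90% normal saline. Plasma sampled at set times (tail bleed in mice, saphenous vein in rats), extracted with acetonitrile plus internal standard, quantified by LC/MS; AUC as mean of three animals.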
# [6] = Cmax in Sprague-Dawley rat at 50 mg/kg, po; assay type: ADME, organism-based; design: dose 50 mg/kg, route oral; conditions: in vivo
# Procedure, shortened: (§2)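 50 mg/kg by oral gavage in 3% EtOH-7% Tween 80-90% normal saline to groups of three females (BALB/c mice, 8–10 weeks, tail bleed; Sprague-Dawley rats, 10–12 weeks, saphenous vein). Plasma extracted with acetonitrile/internal standard, LC/MS; means of three animals. Oral elimination half-life depends on absorption rate as well as elimination.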
# [7] = Elimination half life in Sprague-Dawley rat at 50 mg/kg, po; assay type: ADME, organism-based; design: dose 50 mg/kg, route oral; conditions: in vivo, read-out: beta t1/2; procedure, shortened: as §2
# [8] = Cmax in BALB/c mouse at 50 mg/kg, po; assay type: ADME, organism-based; design: dose 50 mg/kg, route oral; conditions: in vivo; procedure, shortened: as §2
# [9] = Elimination half life in BALB/c mouse at 50 mg/kg, po; assay type: ADME, organism-based; design: dose 50 mg/kg, route oral; conditions: in vivo, read-out: beta t1/2; procedure, shortened: as §2
# [10] = Metabolic stability in mouse liver microsomes; assay type: ADME, Microsome
# Procedure, shortened: (§3)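 Pooled female liver microsomes at 0.5 mg/ml in 0.1 M potassium phosphate pH 7.4, 3 mM MgCl2, 1 mM EDTA, with NADPH regenerating system (1 mM NADP+, 5 mM glucose-6-phosphate, 1 U/ml G6PDH). Preincubated 10 min at 37°C, then compound added to 1 μM final. Time points quenched with 3 volumes acetonitrile plus internal standard; parent quantified by LC/MS; half-life reported.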
# [11] = Metabolic stability in rat liver microsomes; assay type: ADME, Microsome; procedure, shortened: as §3
# [12] = AUC in BALB/c mouse at 50 mg/kg, po; assay type: ADME, organism-based; design: dose 50 mg/kg, route oral; conditions: plasma; procedure, shortened: as §1
# [13] = Permeability from basolateral to apical side in human Caco-2 cells; assay type: ADME, cell-based; conditions: read-out: permeability
# Procedure, shortened: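 Caco-2 clone TC7 grown on laminin-coated porous inserts and used 19-21 days after seeding; integrity checked by TEER and [3H]mannitol flux. Monolayers equilibrated 30 min at 37°C in HBSS/5 mM HEPES pH 7.4. Compound at 50 μM final added to basolateral donor side. Apical receiver sampled at 60 min, 37°C with shaking; LC/MS; Papp calculated from 60-min concentrations.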
# Mus musculus [14] = experiment: Plasma concentration in BALB/c mouse at 50 mg/kg, po; assay type: ADME, organism-based; design: dose 50 mg/kg, route oral; conditions: in vivo
# Procedure, shortened: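 Female BALB/c mice, 8-10 weeks, three per group. Single 50 mg/kg oral gavage in 3% EtOH-7% Tween 80-90% normal saline. Plasma collected by tail bleed at set times, frozen at −20°C, acetonitrile-extracted with internal standard, quantified by LC/MS.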
# Plasmodium falciparum [15] = experiment: Antiplasmodial activity against chloroquine-resistant Plasmodium falciparum K1 by [3H]hypoxanthine uptake; assay type: functional; conditions: read-out: ED50 (the source's name)
# Procedure, shortened: (§4)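 Asynchronous cultures at 0.5% parasitemia and 0.5% hematocrit in RPMI 1640 with 20% heat-inactivated human A+ plasma, exposed to serially diluted inhibitor (top final 5 μM, from DMSO stock) under 5% CO2/5% O2/90% N2 at 37°C for 48 h. [3H]hypoxanthine was then added for 24 h and harvested counts were background-subtracted against DMSO-only controls. ED50 came from linear regression, as the mean of duplicates.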
# Plasmodium falciparum [16] = experiment: Antiplasmodial activity against chloroquine-sensitive Plasmodium falciparum 3D7 by [3H]hypoxanthine uptake; assay type: functional; conditions: read-out: ED50 (the source's name); procedure, shortened: as §4
SMILES,Papp A→B [1] [×10⁻⁶ cm/s],IC50 [2] [nM],Activity (Mus musculus [3]),Activity (Rattus norvegicus),EC50 (Plasmodium falciparum [4]) [nM],AUC [5] [µM·h],Cmax [6] [µM],half-life [7] [min],Cmax [8] [µM],half-life [9] [min],half-life [10] [min],half-life [11] [min],AUC [12] [µM·h],Papp B→A [13] [×10⁻⁶ cm/s],concentration (Mus musculus [14]) [µM],EC50 (Plasmodium falciparum [15]) [nM],EC50 (Plasmodium falciparum [16]) [nM]
Cn1cncc1CN1CC(N(CC2CCN(C(=O)OCc3ccccc3)CC2)S(=O)(=O)c2ccccn2)Cc2cc(C#N)ccc21 (stereo not drawn),1,0.5,Non-toxic,Non-toxic,16,10.9,4.5,–,–,–,–,–,–,–,–,–,–
Cn1cnc(S(=O)(=O)N(CC(=O)NC(C)(C)C)C2Cc3cc(-c4ccccc4)ccc3N(Cc3cncn3C)C2)c1 (stereo not drawn),–,–,–,Non-toxic,–,13.5,4.1,106,5,88,98,165,15.7,–,–,–,–
CC(C)OC(=O)N1CCC(CN(C2Cc3cc(C#N)ccc3N(Cc3cncn3C)C2)S(=O)(=O)c2ccccn2)CC1 (stereo not drawn),1,0.5,Non-toxic,Non-toxic,16,10.9,4.5,–,–,–,–,–,–,–,–,–,–
Cn1cncc1CN1CC(N(CCn2cccc2)S(=O)(=O)c2ccccn2)Cc2cc(C#N)ccc21 (stereo not drawn),12.4,–,Non-toxic,Non-toxic,–,11.6,5.4,62,13.5,40,4.9,10.4,15.9,45.5,13.6,–,–
CCOC(=O)N1CCC(CN(C2Cc3cc(C#N)ccc3N(Cc3cncn3C)C2)S(=O)(=O)c2ccccn2)CC1 (stereo not drawn),2.6,0.6,Non-toxic,Non-toxic,55,–,–,–,–,–,–,12,–,–,–,40,55
Cn1cnc(S(=O)(=O)N(Cc2ccc(C(F)(F)F)o2)C2Cc3cc(C#N)ccc3N(Cc3cncn3C)C2)c1 (stereo not drawn),0.7,–,Non-toxic,Non-toxic,–,5.42,3.4,26,3.9,30,3.4,16,4.55,72.5,3.9,–,–
CC(C)COC(=O)N1CCC(CN(C2Cc3cc(C#N)ccc3N(Cc3cncn3C)C2)S(=O)(=O)c2ccccn2)CC1 (stereo not drawn),–,0.7,–,–,62,33.8,8.4,62,5.4,26,5.1,18,4.67,–,–,62,62
Cn1cnc(S(=O)(=O)N(Cc2ccccn2)C2Cc3cc(C#N)ccc3N(Cc3cncn3C)C2)c1 (stereo not drawn),0.2,–,Non-toxic,–,–,–,–,–,–,–,–,–,–,23.9,1,–,–
